Measured values published in ChEMBL document CHEMBL3098030, “Explorations of substituted urea functionality for the discovery of new activators of the heme-regulated inhibitor kinase” (J Med Chem, 2013).
Calls of active or inactive are those of the source. The calls are words filed in the database; no cut-off is given here.

Columns and labels:
[1] = biological target: Eukaryotic translation initiation factor 2-alpha kinase 1 (Homo sapiens) (UniProt Q9BQI3); test: Activation of HRI in human CRL-2813-pBISA-DL(ATF-4) reporter cells assessed as concentration required to obtain F-luciferase expression/R-luciferase expression ratio 3
Method in brief: (§1)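 Stably transfected CRL-2813-pBISA-DL(ATF-4) reporter cells treated with compounds in dose-response; firefly and renilla luciferases read by dual glow luciferase kit. Activity = firefly/renilla (F/R) ratio normalized to DMSO-treated wells (set at 1). Triplicate points fitted to logistic sigmoidal model by nonlinear least squares; C3X = concentration giving F/R = 3, Emax = maximal F/R.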

[2] = biological target: Eukaryotic translation initiation factor 2-alpha kinase 1 (Homo sapiens) (UniProt Q9BQI3); test: Activation of HRI in human CRL2813 cells assessed as reduction in cyclin D1 mRNA expression at 7.5 to 15 uM after 6 hrs by RT-PCR analysis; format: cell-based
Method in brief: (§2)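 CRL-2813 cells incubated with 7.5 or 15 μM compound for 6 h; CHOP and cyclin D1 mRNA measured by real-time PCR. Each run in triplicate, mean of three independent experiments ±S.E.M.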

[3] = Antiproliferative activity against human CRL2813 cells after 5 days by SRB assay in presence of HRI-targeting siRNA; format: functional, cell-based; details: CRL2813, 120 h
[4] = Cytotoxicity against human CRL2813 cells after 5 days by SRB assay; format: functional, cell-based; details: CRL2813, 120 h
Method in brief: (§3)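 CRL-2813 melanoma or NIH/3T3 fibroblasts seeded in 96-well plates, exposed 5 days to 0.5–20 μM compound; fixed in cold 10% TCA, bound sulforhodamine B measured. % growth = 100×(T−T0)/(C−T0). IC50 derived; triplicate, three independent experiments.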

MCF7 [5] = test: Antiproliferative activity against human MCF7 cells after 5 days by SRB assay in presence of HRI-targeting siRNA; format: functional, cell-based; details: MCF7, 120 h
[6] = biological target: Eukaryotic translation initiation factor 2-alpha kinase 1 (Homo sapiens) (UniProt Q9BQI3); test: Activation of HRI in human CRL2813 cells assessed as eIF2alpha phosphorylation after 6 hrs by Western blotting analysis; format: cell-based
Method in brief: (§4)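 CRL-2813 melanoma cells grown in serum-containing medium without antibiotics to 70% confluence, treated 6 h (10 μM for CHOP/cyclin D1), lysed in M-PER on ice 30 min, protein by BCA. Equal protein on SDS-PAGE, probed with anti-pS51-eIF2α rabbit mAb, anti-total eIF2α mouse mAb, anti-CHOP, anti-cyclin D1, anti-actin. Three independent experiments.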

[7] = biological target: Eukaryotic translation initiation factor 2-alpha kinase 1 (Homo sapiens) (UniProt Q9BQI3); test: Activation of HRI in human CRL-2813-pBISA-DL(ATF-4) reporter cells assessed as eIF2alpha phosphorylation after 10 hrs by dual-luciferase reporter gene assay in presence of siRNA relative to control
Method in brief: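 CRL-2813-pBISA-DL(ATF-4) reporter cells transiently transfected (Lipofectamine 2000) with HRI-targeting or non-targeting siRNA for 48 h, then treated with compounds or DMSO for 10 h. Firefly/renilla ratio by dual luciferase assay, normalized to vehicle. Triplicate, three independent experiments; mean±S.E.M.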

[8] = biological target: Eukaryotic translation initiation factor 2-alpha kinase 1 (Homo sapiens) (UniProt Q9BQI3); test: Activation of HRI in human CRL-2813-pBISA-DL(ATF-4) reporter cells assessed as reduction of ternary complex at 30 uM by dual-luciferase reporter gene assay relative to control; method in brief: as §1
[9] = biological target: Eukaryotic translation initiation factor 2-alpha kinase 1 (Homo sapiens) (UniProt Q9BQI3); test: Activation of HRI in human CRL2813 cells assessed as increase in CHOP mRNA expression at 7.5 to 15 uM after 6 hrs by RT-PCR analysis; format: cell-based; method in brief: as §2
[10] = biological target: Eukaryotic translation initiation factor 2-alpha kinase 1 (Homo sapiens) (UniProt Q9BQI3); test: Activation of HRI in human CRL2813 cells assessed as increase in CHOP protein expression at 10 uM after 6 hrs by Western blotting analysis; format: cell-based; method in brief: as §4
[11] = biological target: Eukaryotic translation initiation factor 2-alpha kinase 1 (Homo sapiens) (UniProt Q9BQI3); test: Activation of HRI in human CRL2813 cells assessed as reduction in cyclin D1 protein expression at 10 uM after 6 hrs by Western blotting analysis; format: cell-based; method in brief: as §4
[12] = Antiproliferative activity against human CRL2813 cells after 5 days by SRB assay in presence of non-targeting siRNA; format: functional, cell-based; details: CRL2813, 120 h
[13] = Ratio of IC50 for human CRL2813 cells after 3 days by SRB assay in presence of HRI-targeting siRNA to IC50 for human CRL2813 cells after 3 days by SRB assay in presence of non-targeting siRNA
MCF7 [14] = test: Antiproliferative activity against human MCF7 cells after 5 days by SRB assay in presence of non-targeting siRNA; format: functional, cell-based; details: MCF7, 120 h
[15] = Antiproliferative activity against human CRL2813 cells after 3 days by SRB assay in presence of HRI-targeting siRNA; format: functional, cell-based; details: CRL2813, 72 h
Method in brief: (§5)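 CRL-2813 cells transiently transfected (Lipofectamine 2000) with HRI-targeting or non-targeting siRNA, then treated with compound dose range; proliferation by SRB after 3 days. IC50 calculated per siRNA condition; ratio is HRI-siRNA over non-targeting IC50. Triplicate, three independent experiments; mean±S.E.M.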

[16] = Antiproliferative activity against human CRL2813 cells after 3 days by SRB assay in presence of non-targeting siRNA; format: functional, cell-based; details: CRL2813, 72 h; method in brief: as §5
[17] = Ratio of IC50 for human CRL2813 cells after 3 days by SRB assay in presence of HRI-targeting siRNA to IC50 for human CRL2813 cells after 3 days by SRB assay in presence of non-targeting siRNA; format: functional; method in brief: as §5
[18] = biological target: Eukaryotic translation initiation factor 2-alpha kinase 1 (Homo sapiens) (UniProt Q9BQI3); test: Activation of HRI in human CRL-2813-pBISA-DL(ATF-4) reporter cells assessed as eIF2alpha phosphorylation after 8 to 32 hrs by dual-luciferase reporter gene assay
Method in brief: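 Reporter CRL-2813-pBISA-DL(ATF-4) cells incubated with compounds for 8, 16 or 32 h. Firefly/renilla luciferase ratio measured by dual luciferase assay and normalized to vehicle-treated cells.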

[19] = Selectivity ratio of IC50 for mouse NIH/3T3 cells to IC50 for human CRL2813 cells; format: ADME, cell-based; details: NIH/3T3 cells and CRL2813 cells, read-out: Ratio IC50
NIH3T3 = test: Cytotoxicity against mouse NIH/3T3 cells after 5 days by SRB assay; format: cell-based; details: NIH3T3, 120 h; method in brief: as §3

Eukaryotic translation initiation factor 2-alpha kinase 1 (Homo sapiens), sequence (Q9BQI3 whole entry): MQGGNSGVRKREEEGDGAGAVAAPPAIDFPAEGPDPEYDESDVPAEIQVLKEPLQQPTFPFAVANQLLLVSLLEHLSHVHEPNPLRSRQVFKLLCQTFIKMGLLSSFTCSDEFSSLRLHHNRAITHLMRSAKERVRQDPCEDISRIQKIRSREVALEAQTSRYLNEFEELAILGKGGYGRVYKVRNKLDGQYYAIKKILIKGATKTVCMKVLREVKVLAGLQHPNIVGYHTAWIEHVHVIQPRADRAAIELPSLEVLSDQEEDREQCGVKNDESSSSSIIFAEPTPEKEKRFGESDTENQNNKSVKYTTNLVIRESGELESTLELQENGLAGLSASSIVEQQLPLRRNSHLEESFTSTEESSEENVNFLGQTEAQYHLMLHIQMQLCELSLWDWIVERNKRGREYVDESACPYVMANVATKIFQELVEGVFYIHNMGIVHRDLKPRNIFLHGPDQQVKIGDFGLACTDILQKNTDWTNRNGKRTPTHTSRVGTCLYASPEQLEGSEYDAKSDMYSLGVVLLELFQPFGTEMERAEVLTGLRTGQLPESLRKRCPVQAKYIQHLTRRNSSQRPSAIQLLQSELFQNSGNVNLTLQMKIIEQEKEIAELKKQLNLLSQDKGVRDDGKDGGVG

| Activity [1] | Activity [2] | IC50 (MCF7 [5]) | Activity [6] | Activity [7] | Ratio [8] | Activity [9] | Activity [10] | Activity [11] | IC50 (MCF7 [14]) | Activity [18] | Structure (SMILES) | IC50 [3] | IC50 [4] | IC50 [12] | Ratio IC50 [13] | IC50 [15] | IC50 [16] | Ratio IC50 [17] | selectivity ratio [19] | IC50 (NIH3T3) |
| --- | --- | --- | --- | --- | --- | --- | --- | --- | --- | --- | --- | --- | --- | --- | --- | --- | --- | --- | --- | --- |
| 6.7 µM | Active | > 30 µM | Active | inactive | 9 | Active | Active | Active | 9.8 µM |  | O=C(Nc1ccc([N+](=O)[O-])cc1)N[C@H]1CC[C@H](Oc2ccc(F)cc2)CC1 | 12.2 µM | 2.3 µM | 5.2 µM | 1.7 |  |  |  |  |  |
| 4.5 µM | Active | > 30 µM | Active | inactive | 11.8 | Active | Active | Active | 11.3 µM |  | O=C(Nc1cccc(C(F)(F)F)c1)N[C@H]1CC[C@@H](Oc2ccc(F)cc2)CC1 | 10.4 µM | 2.6 µM | 6 µM | 1.7 | 10.4 µM | 6 µM |  |  |  |
| 2.6 µM |  |  |  |  | 7.23 |  |  |  |  | Active | O=C(Nc1cccc(C(F)(F)F)c1)N[C@H]1CC[C@H](Oc2cccc(F)c2)CC1 |  | 2.4 µM |  |  | 29.9 µM | 4.3 µM | 7 |  |  |
| 0.7 µM | Active | 30 µM | Active | inactive | 15.3 | Active | Active | Active | 9.2 µM |  | O=C(Nc1ccc(OC(F)(F)F)cc1)N[C@H]1CC[C@H](Oc2ccc(F)cc2)CC1 | 7.4 µM | 2.7 µM | 3.3 µM | 1.7 |  |  |  | 5 | 13.6 µM |
| 1.6 µM | Active | 29.5 µM | Active | inactive | 14 | Active | Active | Active | 8.4 µM |  | O=C(Nc1ccc(C(F)(F)F)cc1)N[C@H]1CC[C@H](Oc2ccc(F)cc2)CC1 | 6.5 µM | 2.8 µM | 3.1 µM | 1.7 |  |  |  |  |  |
| 3.2 µM |  |  |  |  | 7.98 |  |  |  |  | Active | O=C(Nc1cccc(C(F)(F)F)c1)N[C@H]1CC[C@H](Oc2ccccc2F)CC1 |  | 2.45 µM |  |  | 21.9 µM | 2.8 µM | 7 |  |  |
